How the values were obtained:
Assay type in all cases: biochemical
LAR = LAR (Homo sapiens, UniProt P10586); assay: PTP activity assay with pNPP, LAR
Procedure, shortened: (§1)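 Reactions started by adding enzyme to mixtures with various pNPP and test-compound concentrations. Rates were fitted with an enzyme-kinetics model for Ki.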

He-PTP = molecular target: T1, He-PTP (Homo sapiens, UniProt P35236); assay: PTP activity assay with pNPP, He-PTP
T1 sequence (P35236 1-360): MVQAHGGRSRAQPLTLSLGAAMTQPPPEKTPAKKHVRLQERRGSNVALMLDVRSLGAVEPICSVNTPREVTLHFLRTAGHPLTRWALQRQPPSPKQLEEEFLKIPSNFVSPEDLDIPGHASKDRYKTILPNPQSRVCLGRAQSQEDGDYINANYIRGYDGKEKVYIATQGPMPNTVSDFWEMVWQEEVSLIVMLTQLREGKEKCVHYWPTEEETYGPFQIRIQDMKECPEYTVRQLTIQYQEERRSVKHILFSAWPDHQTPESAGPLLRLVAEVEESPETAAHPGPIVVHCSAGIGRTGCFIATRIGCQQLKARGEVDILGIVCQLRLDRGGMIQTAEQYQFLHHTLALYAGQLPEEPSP
Procedure, shortened: as §1

FAP1 = FAP1 (Homo sapiens, UniProt Q12923); assay: PTP activity assay with pNPP, FAP1
Procedure, shortened: as §1

Cdc14A = molecular target: T2, Cdc14A (Homo sapiens, UniProt Q9UNH5); assay: PTP activity assay with pNPP, Cdc14A
T2 sequence (Q9UNH5 1-594): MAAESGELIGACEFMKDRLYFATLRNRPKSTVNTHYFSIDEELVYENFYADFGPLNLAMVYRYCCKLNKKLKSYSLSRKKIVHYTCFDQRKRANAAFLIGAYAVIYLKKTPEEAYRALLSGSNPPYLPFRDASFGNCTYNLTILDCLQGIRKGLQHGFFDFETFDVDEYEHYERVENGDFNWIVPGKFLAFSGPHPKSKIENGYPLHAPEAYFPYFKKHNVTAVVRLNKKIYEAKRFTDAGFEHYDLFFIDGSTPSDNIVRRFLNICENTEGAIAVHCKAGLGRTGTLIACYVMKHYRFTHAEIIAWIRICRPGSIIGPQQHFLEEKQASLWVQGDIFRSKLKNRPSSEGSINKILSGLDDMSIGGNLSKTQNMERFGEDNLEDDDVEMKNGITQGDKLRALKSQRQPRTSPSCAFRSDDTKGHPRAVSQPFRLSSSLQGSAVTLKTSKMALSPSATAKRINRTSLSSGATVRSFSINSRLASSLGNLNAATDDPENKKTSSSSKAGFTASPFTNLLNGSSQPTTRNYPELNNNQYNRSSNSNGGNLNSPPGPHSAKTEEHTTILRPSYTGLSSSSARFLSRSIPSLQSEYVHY
Procedure, shortened: as §1

Measured: Ki

Sequence of FAP1 (Q12923 whole entry, species assumed): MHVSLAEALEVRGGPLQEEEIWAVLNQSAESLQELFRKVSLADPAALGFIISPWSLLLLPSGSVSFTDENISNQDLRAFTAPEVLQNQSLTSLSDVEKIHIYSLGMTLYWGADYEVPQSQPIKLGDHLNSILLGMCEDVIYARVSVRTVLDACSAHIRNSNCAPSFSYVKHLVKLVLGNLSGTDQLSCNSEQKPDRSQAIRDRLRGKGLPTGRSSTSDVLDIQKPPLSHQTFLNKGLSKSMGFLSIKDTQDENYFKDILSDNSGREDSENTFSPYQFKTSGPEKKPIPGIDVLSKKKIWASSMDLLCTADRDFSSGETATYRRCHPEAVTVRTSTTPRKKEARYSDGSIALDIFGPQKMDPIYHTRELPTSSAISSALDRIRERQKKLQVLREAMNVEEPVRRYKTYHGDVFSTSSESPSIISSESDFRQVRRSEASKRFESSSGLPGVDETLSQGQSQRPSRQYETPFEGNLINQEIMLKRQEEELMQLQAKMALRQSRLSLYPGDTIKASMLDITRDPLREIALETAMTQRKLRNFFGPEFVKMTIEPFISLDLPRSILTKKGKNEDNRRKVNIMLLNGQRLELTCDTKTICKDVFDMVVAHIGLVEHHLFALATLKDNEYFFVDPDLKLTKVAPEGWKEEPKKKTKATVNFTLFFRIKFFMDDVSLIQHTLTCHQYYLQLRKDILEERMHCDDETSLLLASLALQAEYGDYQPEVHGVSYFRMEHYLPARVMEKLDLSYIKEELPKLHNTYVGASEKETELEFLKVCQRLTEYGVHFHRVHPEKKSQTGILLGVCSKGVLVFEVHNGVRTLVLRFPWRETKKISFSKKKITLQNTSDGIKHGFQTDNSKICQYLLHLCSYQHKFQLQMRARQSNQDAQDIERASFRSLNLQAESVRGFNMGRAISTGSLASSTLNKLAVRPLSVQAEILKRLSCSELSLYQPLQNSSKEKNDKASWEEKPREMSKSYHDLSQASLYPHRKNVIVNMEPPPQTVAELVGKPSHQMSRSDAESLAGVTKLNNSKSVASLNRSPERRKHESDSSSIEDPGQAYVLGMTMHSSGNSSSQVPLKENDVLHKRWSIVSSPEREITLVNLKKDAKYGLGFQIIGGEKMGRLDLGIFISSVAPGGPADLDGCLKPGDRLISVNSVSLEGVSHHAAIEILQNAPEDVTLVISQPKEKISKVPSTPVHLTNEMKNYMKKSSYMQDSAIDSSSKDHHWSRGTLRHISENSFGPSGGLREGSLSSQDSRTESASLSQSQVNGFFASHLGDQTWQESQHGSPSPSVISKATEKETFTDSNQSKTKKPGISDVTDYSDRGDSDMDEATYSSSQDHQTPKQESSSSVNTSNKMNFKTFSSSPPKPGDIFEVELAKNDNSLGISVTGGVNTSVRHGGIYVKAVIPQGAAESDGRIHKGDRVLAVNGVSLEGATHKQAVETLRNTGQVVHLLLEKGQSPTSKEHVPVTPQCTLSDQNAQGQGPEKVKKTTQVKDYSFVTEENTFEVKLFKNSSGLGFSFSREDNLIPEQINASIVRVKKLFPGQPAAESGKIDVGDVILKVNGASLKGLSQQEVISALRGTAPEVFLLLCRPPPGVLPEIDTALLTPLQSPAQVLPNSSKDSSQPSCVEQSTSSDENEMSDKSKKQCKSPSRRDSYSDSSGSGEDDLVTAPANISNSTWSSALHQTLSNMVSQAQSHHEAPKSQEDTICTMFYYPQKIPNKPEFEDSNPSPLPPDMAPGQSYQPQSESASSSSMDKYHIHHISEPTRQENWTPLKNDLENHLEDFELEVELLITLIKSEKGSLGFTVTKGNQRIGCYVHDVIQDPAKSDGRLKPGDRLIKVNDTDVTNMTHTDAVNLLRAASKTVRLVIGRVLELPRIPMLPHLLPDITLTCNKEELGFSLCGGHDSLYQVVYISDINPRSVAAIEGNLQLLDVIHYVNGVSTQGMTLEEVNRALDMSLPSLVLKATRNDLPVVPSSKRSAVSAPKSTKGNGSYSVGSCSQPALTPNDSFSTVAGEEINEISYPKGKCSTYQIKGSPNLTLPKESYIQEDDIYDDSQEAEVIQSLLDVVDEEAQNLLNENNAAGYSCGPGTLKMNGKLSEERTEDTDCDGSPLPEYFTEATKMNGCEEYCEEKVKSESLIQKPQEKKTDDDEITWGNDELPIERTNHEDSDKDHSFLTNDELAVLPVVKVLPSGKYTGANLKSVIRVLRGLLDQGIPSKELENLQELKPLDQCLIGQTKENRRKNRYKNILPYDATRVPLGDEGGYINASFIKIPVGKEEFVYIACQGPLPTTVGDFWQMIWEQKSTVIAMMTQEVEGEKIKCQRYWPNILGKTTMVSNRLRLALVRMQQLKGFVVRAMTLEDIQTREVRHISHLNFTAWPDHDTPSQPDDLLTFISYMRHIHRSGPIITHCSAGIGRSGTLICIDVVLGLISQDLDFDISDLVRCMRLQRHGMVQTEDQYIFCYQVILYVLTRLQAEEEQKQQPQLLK
Sequence of LAR (P10586 30-1907, species assumed): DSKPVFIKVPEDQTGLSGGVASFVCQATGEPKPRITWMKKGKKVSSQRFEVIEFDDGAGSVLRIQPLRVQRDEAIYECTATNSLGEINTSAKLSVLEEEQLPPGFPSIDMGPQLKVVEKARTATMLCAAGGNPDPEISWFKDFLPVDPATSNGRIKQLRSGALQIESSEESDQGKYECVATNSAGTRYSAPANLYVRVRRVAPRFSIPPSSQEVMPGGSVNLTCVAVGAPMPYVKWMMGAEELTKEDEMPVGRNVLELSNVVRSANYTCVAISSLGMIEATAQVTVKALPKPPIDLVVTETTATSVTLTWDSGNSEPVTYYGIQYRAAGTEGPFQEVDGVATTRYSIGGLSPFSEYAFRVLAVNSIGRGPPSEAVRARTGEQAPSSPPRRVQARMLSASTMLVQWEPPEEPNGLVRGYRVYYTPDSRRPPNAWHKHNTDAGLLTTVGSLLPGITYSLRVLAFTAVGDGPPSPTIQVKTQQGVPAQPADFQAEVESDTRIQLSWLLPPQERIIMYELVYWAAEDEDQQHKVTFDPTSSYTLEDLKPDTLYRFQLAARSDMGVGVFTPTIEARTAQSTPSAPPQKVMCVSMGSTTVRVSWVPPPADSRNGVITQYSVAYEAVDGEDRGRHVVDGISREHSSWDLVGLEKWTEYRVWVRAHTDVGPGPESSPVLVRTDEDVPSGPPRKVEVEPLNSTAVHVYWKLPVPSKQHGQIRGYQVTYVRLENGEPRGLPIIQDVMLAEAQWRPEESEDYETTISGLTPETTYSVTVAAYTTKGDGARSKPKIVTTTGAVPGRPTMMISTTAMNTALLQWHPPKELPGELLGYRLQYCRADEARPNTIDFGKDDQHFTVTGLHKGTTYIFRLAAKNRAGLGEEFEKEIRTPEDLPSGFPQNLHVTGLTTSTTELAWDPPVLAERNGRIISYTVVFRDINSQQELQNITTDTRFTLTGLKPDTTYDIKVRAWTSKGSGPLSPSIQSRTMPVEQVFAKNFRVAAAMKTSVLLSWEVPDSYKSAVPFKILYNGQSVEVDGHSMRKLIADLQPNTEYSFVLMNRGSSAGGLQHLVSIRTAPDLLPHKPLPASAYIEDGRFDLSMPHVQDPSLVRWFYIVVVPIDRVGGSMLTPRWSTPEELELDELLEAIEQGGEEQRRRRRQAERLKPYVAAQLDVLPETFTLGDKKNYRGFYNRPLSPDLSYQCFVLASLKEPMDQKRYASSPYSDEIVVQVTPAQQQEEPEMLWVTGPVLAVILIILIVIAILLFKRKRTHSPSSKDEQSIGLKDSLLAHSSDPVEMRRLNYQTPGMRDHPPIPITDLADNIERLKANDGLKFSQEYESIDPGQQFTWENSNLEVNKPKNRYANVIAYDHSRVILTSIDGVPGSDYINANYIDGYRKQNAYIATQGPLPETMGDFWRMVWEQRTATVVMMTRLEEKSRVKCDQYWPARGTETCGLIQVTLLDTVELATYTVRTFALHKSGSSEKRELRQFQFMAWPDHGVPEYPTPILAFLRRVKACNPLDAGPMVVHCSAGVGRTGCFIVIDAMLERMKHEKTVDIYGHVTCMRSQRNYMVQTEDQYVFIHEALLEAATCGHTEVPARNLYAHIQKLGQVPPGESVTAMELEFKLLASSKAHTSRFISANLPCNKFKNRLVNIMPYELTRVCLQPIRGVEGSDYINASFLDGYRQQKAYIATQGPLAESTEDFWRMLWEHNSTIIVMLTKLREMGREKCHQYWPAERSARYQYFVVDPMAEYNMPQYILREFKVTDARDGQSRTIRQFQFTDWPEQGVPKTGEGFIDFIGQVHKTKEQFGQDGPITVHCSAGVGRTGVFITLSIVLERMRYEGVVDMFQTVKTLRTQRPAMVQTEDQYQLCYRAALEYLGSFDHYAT

CCc1ccc(C(=O)NCCCC[C@H](NC(=O)[C@H](Cc2ccc(C(F)(F)P(=O)(O)O)cc2)NC(=O)[C@H](Cc2ccccc2)NC(=O)CO[C@H]2C[C@@H](C)CC[C@@H]2C(C)C)C(N)=O)cc1 [Compound 8]
> 1000 nM: LAR | He-PTP | FAP1 | Cdc14A

Reference: publication PMC2741613 (Journal of the American Chemical Society, 2009)
